PMC9753537 (ACS Omega, 2022)

Biological target: urease (Canavalia ensiformis, UniProt P07374)
Test: In vitro urease inhibition assay
Type: biochemical
How it was run: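 Enzyme preincubated with test compound in phosphate buffer (pH 6.8) for 10 min at 37 °C, then phenol and alkali reagents added. Absorbance read at 625 nm, with thiourea as the standard inhibitor. Percent inhibition calculated from absorbance, run in triplicate.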

Sequence of urease (P07374 whole entry, looked up): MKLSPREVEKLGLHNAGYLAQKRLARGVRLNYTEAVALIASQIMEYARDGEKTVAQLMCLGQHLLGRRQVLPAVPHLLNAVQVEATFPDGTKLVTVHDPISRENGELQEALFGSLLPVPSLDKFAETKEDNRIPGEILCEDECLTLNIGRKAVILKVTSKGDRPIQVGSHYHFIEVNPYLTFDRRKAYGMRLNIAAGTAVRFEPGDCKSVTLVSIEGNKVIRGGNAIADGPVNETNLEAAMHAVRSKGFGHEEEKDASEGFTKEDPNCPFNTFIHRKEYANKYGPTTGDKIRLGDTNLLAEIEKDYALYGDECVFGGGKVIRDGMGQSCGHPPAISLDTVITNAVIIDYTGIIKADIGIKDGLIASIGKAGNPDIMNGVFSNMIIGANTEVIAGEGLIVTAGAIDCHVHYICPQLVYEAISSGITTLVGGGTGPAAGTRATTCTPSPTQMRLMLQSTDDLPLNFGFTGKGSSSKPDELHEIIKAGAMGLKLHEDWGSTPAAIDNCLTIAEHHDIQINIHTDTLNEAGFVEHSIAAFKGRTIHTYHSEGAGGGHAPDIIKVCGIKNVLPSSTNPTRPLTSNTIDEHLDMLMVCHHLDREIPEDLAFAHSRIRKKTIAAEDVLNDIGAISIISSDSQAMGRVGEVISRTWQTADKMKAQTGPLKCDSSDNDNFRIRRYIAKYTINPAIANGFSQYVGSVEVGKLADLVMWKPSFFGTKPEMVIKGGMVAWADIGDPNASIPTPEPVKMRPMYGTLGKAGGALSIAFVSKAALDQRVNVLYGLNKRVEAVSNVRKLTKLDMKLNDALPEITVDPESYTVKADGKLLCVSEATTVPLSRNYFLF

Work on `CC(C(=O)NN=Cc1cccc(C(F)(F)F)c1)c1ccc(-c2ccccc2)c(F)c1` (stereo not drawn) [Compound 25, 2-(2-Fluoro-[1,1′-biphenyl]-4-yl)-N′-(3-(trifluoromethyl)benzylidene)propanehydrazide] yielded an IC50 of 59.5 ± 4.28 µM.
In the case of `CC(C(=O)NN=Cc1cc([N+](=O)[O-])ccc1Cl)c1ccc(-c2ccccc2)c(F)c1` (stereo not drawn) [Compound 10, N′-(2-Chloro-5-nitrobenzylidene)-2-(2-fluoro-[1,1′-biphenyl]-4-yl)propanehydrazide], the IC50 is reported as 50.7 ± 5.17 µM.
`COc1ccc(C=NNC(=O)C(C)c2ccc(-c3ccccc3)c(F)c2)c(OC)c1OC` (stereo not drawn) [Compound 9, 2-(2-Fluoro-[1,1′-biphenyl]-4-yl)-N′-(2,3,4-trimethoxybenzylidene)propanehydrazide] showed an IC50 of 55.8 ± 3.04 µM.
Molecule `CC(C(=O)NN=Cc1cccc([N+](=O)[O-])c1)c1ccc(-c2ccccc2)c(F)c1` (stereo not drawn) [Compound 7, 2-(2-Fluoro-[1,1′-biphenyl]-4-yl)-N′-(3-nitrobenzylidene)propanehydrazide] has an IC50 of 29.2 ± 1.12 µM.
Work on `CCOc1cc(C=NNC(=O)C(C)c2ccc(-c3ccccc3)c(F)c2)ccc1OC` (stereo not drawn) [Compound 13, N′-(3-Ethoxy-4-methoxybenzylidene)-2-(2-fluoro-[1,1′-biphenyl]-4-yl)propanehydrazide] yielded an IC50 of 81 ± 8.43 µM.
`COc1ccccc1C=NNC(=O)C(C)c1ccc(-c2ccccc2)c(F)c1` (stereo not drawn) [Compound 19, 2-(2-Fluoro-[1,1′-biphenyl]-4-yl)-N′-(2-methoxybenzylidene)propanehydrazide] was tested, and the IC50 was 55.7 ± 3.82 µM.
Molecule `CCOc1ccc(C=NNC(=O)C(C)c2ccc(-c3ccccc3)c(F)c2)c(OC)c1` (stereo not drawn) [Compound 11, N′-(4-Ethoxy-2-methoxybenzylidene)-2-(2-fluoro-[1,1′-biphenyl]-4-yl)propanehydrazide] has an IC50 of 52.7 ± 3.56 µM.
For `COc1ccc(OC)c(C=NNC(=O)C(C)c2ccc(-c3ccccc3)c(F)c2)c1` (stereo not drawn) [Compound 24, N′-(2,5-Dimethoxybenzylidene)-2-(2-fluoro-[1,1′-biphenyl]-4-yl)propanehydrazide], the IC50 was 79.2 ± 7.94 µM.
For `CC(C(=O)NN=Cc1ccccc1N)c1ccc(-c2ccccc2)c(F)c1` (stereo not drawn) [Compound 6, N′-(2-Aminobenzylidene)-2-(2-fluoro-[1,1′-biphenyl]-4-yl)propanehydrazide], the IC50 was 53.7 ± 3.82 µM.
`CC(C(=O)NN=Cc1ccc(-c2ccccc2)c(F)c1)c1ccc(-c2ccccc2)c(F)c1` (stereo not drawn) [Compound 28, 2-(2-Fluoro-[1,1′-biphenyl]-4-yl)-N′-((2-fluoro-[1,1′-biphenyl]-4-yl)methylene)propanehydrazide] showed an IC50 of 58.5 ± 4.28 µM.
`CC(C(=O)NN=Cc1cccc2ccccc12)c1ccc(-c2ccccc2)c(F)c1` (stereo not drawn) [Compound 4, 2-(2-Fluoro-[1,1′-biphenyl]-4-yl)-N′-(naphthalen-1-ylmethylene)propanehydrazide] gave an IC50 of 53.7 ± 3.81 µM.
`CSc1ccc(C=NNC(=O)C(C)c2ccc(-c3ccccc3)c(F)c2)cc1` (stereo not drawn) [Compound 26, 2-(2-Fluoro-[1,1′-biphenyl]-4-yl)-N′-(4-(methylthio)benzylidene)propanehydrazide] gave an IC50 of 78 ± 7.63 µM.
With `CC(C(=O)NN=Cc1ccccc1[N+](=O)[O-])c1ccc(-c2ccccc2)c(F)c1` (stereo not drawn) [Compound 31, N′-(2-Nitrobenzylidene)-2-(2-fluoro-[1,1′-biphenyl]-4-yl)propanehydrazide] the IC50 was 28.1 ± 1.26 µM.
With `COc1ccc(Br)cc1C=NNC(=O)C(C)c1ccc(-c2ccccc2)c(F)c1` (stereo not drawn) [Compound 8, N′-(5-Bromo-2-methoxybenzylidene)-2-(2-fluoro-[1,1′-biphenyl]-4-yl)propanehydrazide] the IC50 was 58.3 ± 3.34 µM.
For `CC(C(=O)N/N=C/c1ccc([N+](=O)[O-])cc1)c1ccc(-c2ccccc2)c(F)c1` (stereo not drawn) [Compound 15, (E)-2-(2-Fluoro-[1,1′-biphenyl]-4-yl)-N′-(4-nitrobenzylidene)propanehydrazide], the IC50 was 28.6 ± 1.73 µM.
In the case of `COc1ccc(C=NNC(=O)C(C)c2ccc(-c3ccccc3)c(F)c2)c(F)c1` (stereo not drawn) [Compound 21, N′-(2-Fluoro-4-methoxybenzylidene)-2-(2-fluoro-[1,1′-biphenyl]-4-yl)propanehydrazide], the IC50 is reported as 89.7 ± 8.35 µM.
`CC(C(=O)NN=Cc1ccc(Br)cc1F)c1ccc(-c2ccccc2)c(F)c1` (stereo not drawn) [Compound 23, N′-(4-Bromo-2-fluorobenzylidene)-2-(2-fluoro-[1,1′-biphenyl]-4-yl)propanehydrazide] was tested, and the IC50 was 86.9 ± 8.71 µM.
`COc1cc(C=NNC(=O)C(C)c2ccc(-c3ccccc3)c(F)c2)cc(OC)c1Br` (stereo not drawn) [Compound 22, N′-(4-Bromo-3,5-dimethoxybenzylidene)-2-(2-fluoro-[1,1′-biphenyl]-4-yl)propanehydrazide] gave an IC50 of 90.7 ± 7.71 µM.
In the case of `Cc1ccc(C=NNC(=O)C(C)c2ccc(-c3ccccc3)c(F)c2)s1` (stereo not drawn) [Compound 29, 2-(2-Fluoro-[1,1′-biphenyl]-4-yl)-N′-((5-methylthiophen-2-yl)methylene)propanehydrazide], the IC50 is reported as 57.5 ± 4.27 µM.
For `CC(C(=O)NN=Cc1ccc(O)c(Br)c1)c1ccc(-c2ccccc2)c(F)c1` (stereo not drawn) [Compound 27, N′-(3-Bromo-4-hydroxybenzylidene)-2-(2-fluoro-[1,1′-biphenyl]-4-yl)propanehydrazide], the IC50 was 80 ± 8.61 µM.
With `CC(C(=O)NN=Cc1ccc(Br)cc1)c1ccc(-c2ccccc2)c(F)c1` (stereo not drawn) [Compound 20, N′-(4-Bromobenzylidene)-2-(2-fluoro-[1,1′-biphenyl]-4-yl)propanehydrazide] the IC50 was 58.8 ± 3.99 µM.
With `COc1cc(C=NNC(=O)C(C)c2ccc(-c3ccccc3)c(F)c2)ccc1Oc1ccccc1` (stereo not drawn) [Compound 18, 2-(2-Fluoro-[1,1′-biphenyl]-4-yl)-N′-(3-methoxy-4-phenoxybenzylidene)propanehydrazide] the IC50 was 26.5 ± 0.44 µM.
For `COc1ccc(/C=N/NC(=O)C(C)c2ccc(-c3ccccc3)c(F)c2)c(Cl)c1OC` (stereo not drawn) [Compound 16, (E)-N′-(2-Chloro-3,4-dimethoxybenzylidene)-2-(2-fluoro-[1,1′-biphenyl]-4-yl)propanehydrazide], the IC50 was 55.7 ± 3.82 µM.
`CC(C(=O)NN=Cc1cccc(O)c1O)c1ccc(-c2ccccc2)c(F)c1` (stereo not drawn) [Compound 30, N′-(2,3-Dihydroxybenzylidene)-2-(2-fluoro-[1,1′-biphenyl]-4-yl)propanehydrazide] gave an IC50 of 18.9 ± 0.61 µM.
Work on `COc1cccc(OC)c1C=NNC(=O)C(C)c1ccc(-c2ccccc2)c(F)c1` (stereo not drawn) [Compound 14, N′-(2,6-Dimethoxybenzylidene)-2-(2-fluoro-[1,1′-biphenyl]-4-yl)propanehydrazide] yielded an IC50 of 55.7 ± 3.71 µM.
In the case of `COc1cc(C=NNC(=O)C(C)c2ccc(-c3ccccc3)c(F)c2)ccc1F` (stereo not drawn) [Compound 12, N′-(4-Fluoro-3-methoxybenzylidene)-2-(2-fluoro-[1,1′-biphenyl]-4-yl)propanehydrazide], the IC50 is reported as 56.1 ± 4.89 µM.
For `CC(C(=O)NN=Cc1ccc(O)c(O)c1O)c1ccc(-c2ccccc2)c(F)c1` (stereo not drawn) [Compound 5, 2-(2-Fluoro-[1,1′-biphenyl]-4-yl)-N′-(2,3,4-trihydroxybenzylidene)propanehydrazide], the IC50 was 25.1 ± 1.13 µM.
